# Source: ChEMBL document CHEMBL1135021, “Biotinylated lithocholic acids for affinity chromatography of mammalian DNA polymerases alpha and beta” (Bioorg Med Chem Lett, 2002)
# Assays:
# Nucleic Acid [1] = details: Bos taurus; 25 uM
# Nucleic Acid [2] = details: Bos taurus; 25 uM; remark: listed apart in the source
# Nucleic Acid [3] = details: Bos taurus; 25 uM; remark: listed apart in the source
# Nucleic Acid [4] = assay: Compound was evaluated for relative maximum velocity (Vmax) at a concentration of 0 uM on calf DNA polymerase alpha as a function of DNA template primer dose; format: nucleic-acid assay; details: Bos taurus
# Procedure, shortened: (§1)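 Kinetic runs used calf thymus pol α or rat pol β (0.05 units each) preincubated with compound at 0 °C for 10 min in Tris–HCl pH 7.5/DTT/glycerol/EDTA buffer. Either poly(dA)/oligo(dT)12–18 (2/1) template-primer or dTTP substrate was varied. Km and Vmax came from double reciprocal plots, Ki from Dixon plots.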
# Nucleic Acid [5] = details: Bos taurus; 50 uM
# Nucleic Acid [6] = details: Bos taurus; 50 uM; remark: listed apart in the source
# Nucleic Acid [7] = assay: Compound was evaluated for relative maximum velocity (Vmax) at a concentration of 0 uM on calf DNA polymerase alpha as a function of nucleotide substrate concentration; format: nucleic-acid assay; details: Bos taurus
# Procedure, shortened: as §1
# Nucleic Acid [8] = details: Bos taurus; 25 uM; remark: listed apart in the source
# [9] = system: C[C@H](CCC(=O)O)[C@H]1CC[C@H]2[C@@H]3CCC4C[C@@H](OC(=O)CCNC(=O)CCCCCNC(=O)CCCCCNC(=O)CCCCC5SCC6NC(=O)NC65)CC[C@]4(C)[C@H]3CC[C@]12C; assay: Compound was evaluated for relative maximum velocity (Vmax) at a concentration of 10 uM on rat DNA polymerase beta as a function of template primer dose
# Procedure, shortened: (§2)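 Rat DNA pol β (0.05 units) was used. Compound was dissolved in DMSO, sonicated 30 s, and preincubated with enzyme for 10 min at 0 °C in 50 mM Tris–HCl (pH 7.5), 1 mM dithiothreitol, 50% glycerol and 0.1 mM EDTA. It was then added to the standard reaction. Template-primer poly(dA)/oligo(dT)12–18 (2/1) or dTTP substrate was varied. Km and Vmax came from double reciprocal plots.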
# [10] = system: C[C@H](CCC(=O)O)[C@H]1CC[C@H]2[C@@H]3CCC4C[C@@H](O)CC[C@]4(C)[C@H]3CC[C@]12C; details: 5 uM
# [11] = system: C[C@H](CCC(=O)O)[C@H]1CC[C@H]2[C@@H]3CCC4C[C@@H](O)CC[C@]4(C)[C@H]3CC[C@]12C; details: 0 uM
# [12] = system: C[C@H](CCC(=O)O)[C@H]1CC[C@H]2[C@@H]3CCC4C[C@@H](O)CC[C@]4(C)[C@H]3CC[C@]12C; details: 5 uM; remark: listed apart in the source
# [13] = system: C[C@H](CCC(=O)O)[C@H]1CC[C@H]2[C@@H]3CCC4C[C@@H](OC(=O)CCNC(=O)CCCCCNC(=O)CCCCCNC(=O)CCCCC5SCC6NC(=O)NC65)CC[C@]4(C)[C@H]3CC[C@]12C; assay: Michaelis constant at a concentration of 10 uM on rat DNA polymerase beta as a function of nucleotide substrate concentration
# Procedure, shortened: as §1
# [14] = system: C[C@H](CCC(=O)O)[C@H]1CC[C@H]2[C@@H]3CCC4C[C@@H](OC(=O)CCNC(=O)CCCCCNC(=O)CCCCCNC(=O)CCCCC5SCC6NC(=O)NC65)CC[C@]4(C)[C@H]3CC[C@]12C; assay: Michaelis constant at a concentration of 0 uM on rat DNA polymerase beta as a function of template primer dose
# Procedure, shortened: as §1
# [15] = system: C[C@H](CCC(=O)O)[C@H]1CC[C@H]2[C@@H]3CCC4C[C@@H](O)CC[C@]4(C)[C@H]3CC[C@]12C; details: 5 uM; remark: listed apart in the source
# [16] = system: C[C@H](CCC(=O)O)[C@H]1CC[C@H]2[C@@H]3CCC4C[C@@H](OC(=O)CCNC(=O)CCCCCNC(=O)CCCCCNC(=O)CCCCC5SCC6NC(=O)NC65)CC[C@]4(C)[C@H]3CC[C@]12C; assay: Michaelis constant at a concentration of 10 uM on rat DNA polymerase beta as a function of template primer dose
# Procedure, shortened: as §1
# [17] = system: C[C@H](CCC(=O)O)[C@H]1CC[C@H]2[C@@H]3CCC4C[C@@H](OC(=O)CCNC(=O)CCCCCNC(=O)CCCCCNC(=O)CCCCC5SCC6NC(=O)NC65)CC[C@]4(C)[C@H]3CC[C@]12C; assay: Michaelis constant at a concentration of 0 uM on rat DNA polymerase beta as a function of nucleotide substrate concentration
# Procedure, shortened: as §2
# [18] = system: C[C@H](CCC(=O)O)[C@H]1CC[C@H]2[C@@H]3CCC4C[C@@H](O)CC[C@]4(C)[C@H]3CC[C@]12C; details: 10 uM
# [19] = system: C[C@H](CCC(=O)O)[C@H]1CC[C@H]2[C@@H]3CCC4C[C@@H](OC(=O)CCNC(=O)CCCCCNC(=O)CCCCCNC(=O)CCCCC5SCC6NC(=O)NC65)CC[C@]4(C)[C@H]3CC[C@]12C; assay: Michaelis constant at a concentration of 20 uMon rat DNA polymerase beta as a function of nucleotide substrate concentration; details: 20 uM
# Procedure, shortened: as §1
# [20] = system: C[C@H](CCC(=O)O)[C@H]1CC[C@H]2[C@@H]3CCC4C[C@@H](O)CC[C@]4(C)[C@H]3CC[C@]12C; details: 10 uM; remark: listed apart in the source
# [21] = system: C[C@H](CCC(=O)O)[C@H]1CC[C@H]2[C@@H]3CCC4C[C@@H](OC(=O)CCNC(=O)CCCCCNC(=O)CCCCCNC(=O)CCCCC5SCC6NC(=O)NC65)CC[C@]4(C)[C@H]3CC[C@]12C; assay: Compound was evaluated for relative maximum velocity (Vmax)at a concentration of 10 uM on rat DNA polymerase beta as a function of nucleotide substrate concentration
# Procedure, shortened: as §2
# [22] = system: C[C@H](CCC(=O)O)[C@H]1CC[C@H]2[C@@H]3CCC4C[C@@H](OC(=O)CCNC(=O)CCCCCNC(=O)CCCCCNC(=O)CCCCC5SCC6NC(=O)NC65)CC[C@]4(C)[C@H]3CC[C@]12C; assay: Michaelis constant at a concentration of 20 uM on rat DNA polymerase beta as a function of template primer dose
# Procedure, shortened: as §1
# [23] = system: C[C@H](CCC(=O)O)[C@H]1CC[C@H]2[C@@H]3CCC4C[C@@H](O)CC[C@]4(C)[C@H]3CC[C@]12C; details: 5 uM; remark: listed apart in the source
# Nucleic Acid [24] = assay: Compound was evaluated for Michaelis constant at a concentration of 0 uM on calf DNA polymerase alpha as a function of DNA template primer dose; format: nucleic-acid assay; details: Bos taurus
# Procedure, shortened: as §1
# Nucleic Acid [25] = assay: Compound was evaluated for relative maximum velocity (Vmax) at a concentration of 10 uM on calf DNA polymerase alpha as a function of nucleotide substrate concentration; format: nucleic-acid assay; details: Bos taurus
# Procedure, shortened: as §1
# Nucleic Acid [26] = assay: Compound was evaluated for relative maximum velocity (Vmax) at a concentration of 5 uM on calf DNA polymerase alpha as a function of template primer dose; format: nucleic-acid assay; details: Bos taurus
# Procedure, shortened: as §1
# Nucleic Acid [27] = assay: Michaelis constant at a concentration of 5 uM on calf DNA polymerase alpha as a function of nucleotide substrate concentration; format: nucleic-acid assay; details: Bos taurus
# Procedure, shortened: as §1
# Nucleic Acid [28] = assay: Compound was evaluated for relative maximum velocity (Vmax) at a concentration of 10 uM on calf DNA polymerase alpha as a function of template primer dose; format: nucleic-acid assay; details: Bos taurus
# Procedure, shortened: as §1
# Nucleic Acid [29] = assay: Compound was evaluated for relative maximum velocity (Vmax) at a concentration of 5 uM on calf DNA polymerase alpha as a function of nucleotide substrate concentration; format: nucleic-acid assay; details: Bos taurus
# Procedure, shortened: as §1
molecule,measurement,setting,value
C[C@H](CCC(=O)O)[C@H]1CC[C@H]2[C@@H]3CCC4C[C@@H](O)CC[C@]4(C)[C@H]3CC[C@]12C (stereo partly specified),Km,Nucleic Acid [1],13 µM
same,Km,Nucleic Acid [2],1.65 µM
same,Vmax,Nucleic Acid [3],31.3 pM/h
same,Vmax,Nucleic Acid [4],55.6 pM/h
same,Vmax,Nucleic Acid [5],14.8 pM/h
same,Vmax,Nucleic Acid [6],17.7 pM/h
same,Vmax,Nucleic Acid [7],29.2 pM/h
same,Vmax,Nucleic Acid [8],24.9 pM/h
DNA polymerase beta (Rattus norvegicus) (from UniProt P06766),Vmax,[9],111 pMl hr-1
same,Vmax,[10],62.5 pMl hr-1
same,Km,[11],3.05 µM
same,Vmax,[12],111 pMl hr-1
same,Km,[13],6.67 µM
same,Km,[14],6.47 µM
same,Km,[15],9.41 µM
same,Km,[16],9.98 µM
same,Km,[17],3.05 µM
same,Km,[18],18.3 µM
same,Km,[19],9.49 µM
same,Km,[20],7.86 µM
same,Vmax,[21],62.5 pMl hr-1
same,Km,[22],21.7 µM
same,Km,[23],6.28 µM
C[C@H](CCC(=O)O)[C@H]1CC[C@H]2[C@@H]3CCC4C[C@@H](OC(=O)CCNC(=O)CCCCCNC(=O)CCCCCNC(=O)CCCCC5SCC6NC(=O)NC65)CC[C@]4(C)[C@H]3CC[C@]12C (stereo partly specified),Km,Nucleic Acid [24],13 µM
same,Vmax,Nucleic Acid [4],55.6 pM/h
same,Vmax,Nucleic Acid [25],17.8 pM/h
same,Vmax,Nucleic Acid [26],33.5 pM/h
same,Km,Nucleic Acid [27],1.65 µM
same,Vmax,Nucleic Acid [28],21.3 pM/h
same,Vmax,Nucleic Acid [29],24.3 pM/h
same,Vmax,Nucleic Acid [7],29.2 pM/h
